Rows were chosen to be rich in hits. Some 3.9% of all compounds tested hit in one or more screens of this group.
NF-kB neuron act: NF-kB expression increase, human neuronal cells. fold change at 12.5 µM. NF-kB reporter expression; active compounds read high. 1.6% of 190,000 active; in the data active means fold change above about 3.3
FLuc inh counter: Photinus pyralis luciferase inhibition counter-screen. P08659. ATPLite firefly luciferase biochemical luminescence, 10 min. inhibition, % at 10 µM. 1.5% of 200,000 active;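 active means inhibition above about 50% when tested at 10 µM, limit read from the data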
STAT1 activator: increases IFN-gamma driven STAT1 reporter signal. 2.6% of 200,000 active. NIH 3T3 STAT1-luciferase reporter, luminescence; 100% = IFN-gamma alone, no compound. activation (% of control), % at 5.5 µM;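 active means activation above the screen-wide mean activation plus 3 SD, cut at about 130% in these data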;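 further: raw ratio to IFN-gamma control signal so 100% means no change and 0% no light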
APP 5'UTR act: APP 5'UTR luciferase reporter activation | SH-SY5Y APP 5'UTR luciferase reporter, luminescence; zero percent = DMSO vehicle wells | activation, % at 2 µM | 1% of 190,000 active;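 active means activation above a set limit, based on mean plus 3 SD of controls, cut at about 140% in these data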
FLuc act counter: firefly luciferase counter-screen for stimulation assays. P08659. ATPlite luciferase biochemical, luminescence, 10 min; 0 = ATP-free wells, 1 = DMSO control. activation factor at 10 µM. 200,000 tested, under 10 active;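 active means luciferase activation factor, scaled between plate controls, of at least 2 with compound at 10 µM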
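test system = cell-free luciferase reagent | medium = PBS as buffer for the ATP substrate | dosing = test compounds dosed from 2 mM stocks in 100% DMSO | incubation = 10 min at ambient temperature | detection = luminescence measurement of luciferase light output | benchmarks = low control with PBS replacing ATP, high control enzyme plus ATP without compound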
Rad51 HR inh: blocks human Rad51 in homologous recombination | hRad51 DNA strand exchange, fluorescence dequenching | 0.085% of 200,000 active | AID 1385 | inhibition, % at 10 µM;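 active means inhibition above 40% at the single screening dose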;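 further: 0% = DMSO control wells and 100% = blanks with heterologous ssDNA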
Target sequence (Q06609 whole entry, looked up): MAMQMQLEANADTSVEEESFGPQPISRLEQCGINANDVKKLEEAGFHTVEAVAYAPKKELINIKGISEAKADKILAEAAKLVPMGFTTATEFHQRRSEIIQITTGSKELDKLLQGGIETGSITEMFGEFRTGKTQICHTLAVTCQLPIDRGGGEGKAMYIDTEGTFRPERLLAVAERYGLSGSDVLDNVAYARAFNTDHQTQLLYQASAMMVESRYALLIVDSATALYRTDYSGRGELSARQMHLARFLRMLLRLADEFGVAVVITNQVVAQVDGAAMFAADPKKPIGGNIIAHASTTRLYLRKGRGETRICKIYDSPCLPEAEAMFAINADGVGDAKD
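Test system: preformed human Rad51 ssDNA filaments; also added: Donor/quencher-labelled 47-bp dsDNA substrate; doses: 10 µM final, single point; times: 37 °C 15-min filament assembly, 30-min compound preincubation, 15-min exchange; detection: FRET fluorescence dequenching, excitation 485 nm, emission 520 nm; read-out basis: Fluorescence-based percent inhibition, control- and blank-normalised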
Numbers without * were called inactive; / = not tested or not shown.

SMILES	NF-kB neuron act	FLuc inh counter	STAT1 activator	APP 5'UTR act	FLuc act counter	Rad51 HR inh
CCCCOc1ccc(-c2cc(C(=O)NNC(=S)NCC)c3ccccc3n2)cc1	4.11*	94.2*	45.4	153.5*	0.1	2.7
O=C(NNC(=S)NCc1ccco1)c1ccc(S(=O)(=O)N2CCOCC2)cc1	1.09	-9.1	110.2	-6.7	1.1	3.4
Cc1cc(C(=O)CSc2nnc(-c3ccco3)o2)c(C)n1-c1ccc2c(c1)OCCO2	0.82	-8.9	94.0	11.7	1.1	-11.8
COc1ccc(N2C(=O)C3CC(C)=C(C)CC3C2=O)c(OC)c1 (stereo not drawn)	1.15	-4.7	114.8	2.6	1	-2.1
O=C(Nc1ccc(SC(F)(F)F)cc1)c1ccccn1	1.19	71.2*	76.4	149.6*	0.3	-3.4
Cc1cccc(/C(N)=N/OC(=O)c2ccc(F)cc2)c1	2.14	96.6*	140.0*	112.6	0	6.5
CC(C)Oc1cccc(C(=O)NC(=S)Nc2cccnc2)c1	1.76	34.4	111.0	49.8	0.7	/
COc1ccc(OCC(O)CNC(=O)c2sccc2Cl)cc1 (stereo not drawn)	/	/	/	/	/	24.8
CCCC(C)NC(=O)c1ccc(OCc2ccc(Cl)cc2)c(OC)c1 (stereo not drawn)	1.51	-4.3	107.6	11.0	1	12.7
CCN(CC)CCNC(=O)/C(=C/c1cn(C)c2ccccc12)NC(=O)c1ccc(OC)c(OC)c1	/	/	/	/	/	-1.0
CCN1CCN(C(=O)N2CCOCC2)CC1	0.99	-6.9	98.9	16.4	1.1	2.5
COc1ccc(CCCC(=O)N/N=C/c2ccccc2OC)cc1	1.01	-4.5	96.9	-3.6	1	15.0
COC(=O)Cn1c(=NC(=O)c2cccc(OC)c2)sc2cc(OC)ccc21	0.94	8.2	106.5	19.7	0.9	-0.2
O=C(O/N=C1/CCCc2occc21)c1ccc(F)cc1	1.42	80.0*	113.5	-18.9	0.2	4.7
Cc1c(C(=O)N2CCOCC2)sc2nc(-c3ccccc3)cn12	1.96	16.0	133.9*	61.2	0.8	/
COC(=O)c1ccc(/C=N/NC(=O)c2cccc(F)c2)cc1	2.57	23.9	129.8*	98.4	0.8	-10.4
CC(=O)/C(N=Nc1ccc2c(c1)OCO2)=C(\C)O	1.15	16.2	138.1*	37.1	0.8	4.2
CC(C)NC(=O)CCc1nnc(Cc2cccc(C(F)(F)F)c2)o1	2.52	-2.8	139.9*	40.4	1	/
COc1ccc2nc(NC3=NCCC3)sc2c1	2.58	27.2	136.1*	51.4	0.7	1.2
Cc1cc2nc(-c3ccc(SCC(=O)N4CCOCC4)nc3)[nH]c2cc1C	1.17	73.4*	122.6	64.6	0.3	2.5
COC(=O)CCC(=O)OC1(C)C(=O)C2=CN(CC3CC3)C(c3ccc(OC)cc3)=CC2=C(Br)C1=O (stereo not drawn)	/	/	/	/	/	1.2
CC(=O)NCC1COc2ccccc2O1 (stereo not drawn)	/	/	/	/	/	26.9
Cc1ccccc1CSc1ccc(-c2ccc3c(c2)OCO3)nn1	2.71	29.9	115.6	41.3	0.7	-0.2
Cn1c(O)c(C2=c3ccccc3=NC2=O)sc1=Nc1ccc(Cl)cc1	5.15*	4.6	99.6	21.4	1	3.4
C/C(=C\C(=O)c1ccccc1)Nc1ccc(O)cc1	4.46*	27.1	139.7*	3.0	0.7	2.3
SMILES	NF-kB neuron act	FLuc inh counter	STAT1 activator	APP 5'UTR act	FLuc act counter	Rad51 HR inh
Cc1onc(-c2c(F)cccc2Cl)c1C(=O)OCn1nnc2ccccc2c1=O	5.56*	-3.7	93.6	-1.8	1	2.5
O=C(CNCC1(N2CCOCC2)CCCCC1)Nc1ccc(Cl)cc1	1	-7.8	94.2	18.4	1.1	14.3
Cc1nn(-c2ccccn2)c(C)c1Oc1ccccc1O	1	-4.0	95.7	-0.9	1	2.5
N/C(=N\OC(=O)c1cc(Cl)ccc1Cl)c1cccnc1	1.98	15.8	125.2	7.6	0.8	-1.8
COc1ccc(S(=O)(=O)NCCOc2cccc3cccnc23)cc1OC	1.11	-0.9	129.0*	6.3	1	-6.4
COC(c1ccccc1)c1nnc(CCC(=O)N(C)CCOc2ccccc2)o1 (stereo not drawn)	2.25	-4.3	134.6*	34.5	1	/
CCCC(C)C(=O)OCC(=O)NCc1ccc(OC)c(OC)c1 (stereo not drawn)	1.02	-7.1	91.0	-2.5	1.1	-3.2
O=C(NC(=S)Nc1ccc(N2CCCCC2)cc1)c1ccco1	2.55	63.4*	131.8*	129.4	0.4	4.2
Cc1ccc2nc(SCC(=O)N3CCOCC3)[nH]c2c1	2.6	3.1	131.7*	80.3	1	-4.5
Cc1ccc(C(=O)CSc2nnnn2C(C)C)c(C)c1	3.03	53.9*	72.2	155.2*	0.5	-7.5
O=C(NC1=NCCS1)c1cc(-c2ccc(-c3ccccc3)cc2)nc2ccccc12	1.28	73.4*	135.0*	67.4	0.3	0.8
COc1ccc(-c2nsc3c(N4CCCC4)ncnc23)cc1	0.95	86.3*	124.1	156.4*	0.1	2.5
Cc1sc2nc3ccc(N4CCCCC4)nn3c(=O)c2c1C	1.22	43.3	123.9	34.0	0.6	8.8
CCc1ccc(C2CC(c3ccco3)=NN2S(C)(=O)=O)cc1 (stereo not drawn)	4.83*	48.2	138.0*	154.7*	0.5	-3.9
C/C(CC(C)C)=N\NC(=O)Nc1ccccc1	1.62	5.8	120.2	8.0	0.9	-5.7
COc1cc(C(=O)NCCOc2cccc3cccnc23)cc(OC)c1OC	1	-3.2	83.3	1.0	1	-5.4
O=C(Cc1ccccc1F)Nc1nc2ccccc2[nH]1	1.34	-2.0	113.7	-4.0	1	13.2
O=S(=O)(Nc1nc2c(s1)CCCC2)c1ccc(Br)cc1	0.76	-6.2	101.7	2.3	1.1	-4.0
Clc1cccc(CSc2nc3ccncc3[nH]2)c1	1.61	75.4*	116.4	41.3	0.2	0.1
COC(=O)CC(NC(=O)c1ccc(C)cc1)c1ccccc1 (stereo not drawn)	1	65.3*	108.6	30.9	0.3	8.8
COc1ccccc1CN1[C@@H](CC(C)=O)c2cc(C(F)(F)F)ccc2S1(=O)=O	/	/	/	/	/	4.7
CCCNC(=O)Nc1nc2ccccc2s1	/	/	/	/	/	1.3
COc1ccccc1/C=N/NC(=O)c1ccc(Br)cc1	1.17	35.2	97.7	6.2	0.6	-19.4
CN(CC(=O)N1CCc2ccccc21)S(=O)(=O)c1cccs1	1.79	16.5	129.9*	11.4	0.8	-13.5
Cc1cc(/C=N/NC(=O)C(=O)NCc2ccccn2)c(C)n1-c1ccccc1	1.72	58.4*	102.6	11.6	0.4	3.5
C/C(=N\Nc1nc2ccccc2[nH]1)c1ccc(N2CCOCC2)cc1	2	94.5*	85.1	44.1	0.1	-8.5
CC(=O)c1ccc(NC(=O)Nc2ccccc2)cc1	3.6*	35.3	121.3	138.4*	0.6	-1.8

From PubChem BioAssay
